Assay results reported in ChEMBL document CHEMBL3808379, “Isouronium and N-hydroxyguanidinium derivatives as Cell growth inhibitors: A comparative study” (Eur J Med Chem, 2016).

Assays:
[1] = Cytotoxicity against human Kelly cells assessed as cell viability reduction incubated for 72 hrs by alamar blue assay; format: functional, cell-based
Summary of the method: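 Kelly cells, 6000 per well, were allowed to attach for 24 h, then treated in triplicate at 0.1–100 µM final or with ddH2O vehicle for 72 h at 37 °C. AlamarBlue was added for 4.5 h in the dark and fluorescence read at ex 544/em 590 nm. Blank-subtracted % of vehicle; IC50 from a sigmoidal dose-response fit; ≥3 independent experiments.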

[2] = Cell cycle arrest in human Kelly cells assessed as accumulation at S phase at 25 uM after 48 hrs by propidium iodide staining-based flow cytometric analysis (reference value: 19.05 +/- 2.11%); format: functional
[3] = Cell cycle arrest in human Kelly cells assessed as accumulation at G2/M phase at 50 uM after 72 hrs by propidium iodide staining-based flow cytometric analysis (reference value: 13.84 +/- 0.76%); format: functional
[4] = Cell cycle arrest in human Kelly cells assessed as accumulation at polyploid Gn phase at 50 uM after 48 hrs by propidium iodide staining-based flow cytometric analysis (reference value: 8.97 +/- 1.27%); format: functional
[5] = Cell cycle arrest in human Kelly cells assessed as accumulation at G0/G1 phase at 50 uM after 24 hrs by propidium iodide staining-based flow cytometric analysis (reference value: 52.37 +/- 1.44%); format: functional
[6] = Binding affinity to salmon sperm DNA assessed as increase in thermal melting temperature by spectrophotometric analysis; conditions: Salmonidae
[7] = Cell cycle arrest in human Kelly cells assessed as accumulation at pre-G1 phase at 50 uM after 48 hrs by propidium iodide staining-based flow cytometric analysis (reference value: 5.88 +/- 1.13%); format: functional
[8] = Cell cycle arrest in human Kelly cells assessed as accumulation at polyploid Gn phase at 50 uM after 72 hrs by propidium iodide staining-based flow cytometric analysis (reference value: 13.07 +/- 0.25%); format: functional
[9] = Cell cycle arrest in human Kelly cells assessed as accumulation at polyploid Gn phase at 50 uM after 24 hrs by propidium iodide staining-based flow cytometric analysis (reference value: 9.85 +/- 1.54%); format: functional
[10] = Cell cycle arrest in human Kelly cells assessed as accumulation at S phase at 25 uM after 24 hrs by propidium iodide staining-based flow cytometric analysis (reference value: 18.67 +/- 1.9%); format: functional
[11] = Cell cycle arrest in human Kelly cells assessed as accumulation at pre-G1 phase at 25 uM after 24 hrs by propidium iodide staining-based flow cytometric analysis (reference value: 6.12 +/- 0.95%); format: functional
[12] = Cell cycle arrest in human Kelly cells assessed as accumulation at G0/G1 phase at 25 uM after 24 hrs by propidium iodide staining-based flow cytometric analysis (reference value: 52.37 +/- 1.44%); format: functional
[13] = Cell cycle arrest in human Kelly cells assessed as accumulation at S phase at 25 uM after 72 hrs by propidium iodide staining-based flow cytometric analysis (reference value: 16.29 +/- 0.81%); format: functional
[14] = Cell cycle arrest in human Kelly cells assessed as accumulation at polyploid Gn phase at 25 uM after 72 hrs by propidium iodide staining-based flow cytometric analysis (reference value: 13.07 +/- 0.25%); format: functional
[15] = Cell cycle arrest in human Kelly cells assessed as accumulation at G2/M phase at 50 uM after 48 hrs by propidium iodide staining-based flow cytometric analysis (reference value: 13.68 +/- 0.74%); format: functional
[16] = Cell cycle arrest in human Kelly cells assessed as accumulation at polyploid Gn phase at 25 uM after 48 hrs by propidium iodide staining-based flow cytometric analysis (reference value: 8.97 +/- 1.27%); format: functional
[17] = Cell cycle arrest in human Kelly cells assessed as accumulation at G2/M phase at 50 uM after 24 hrs by propidium iodide staining-based flow cytometric analysis (reference value: 13.12 +/- 0.93%); format: functional
[18] = Cytotoxicity against human HL60 cells assessed as cell viability reduction incubated for 72 hrs by alamar blue assay; format: functional, cell-based; conditions: HL-60, 72 h
Summary of the method: (§1)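 HL-60 cells in log phase, 40,000 per well, were treated in triplicate with compound at 10–100 µM (final, 1:100 from ddH2O stocks) or 1% ddH2O vehicle for 72 h at 37 °C. AlamarBlue was then added for 4.5 h in the dark and fluorescence read at ex 544/em 590 nm. Viability is blank-subtracted and expressed as % of vehicle. IC50 comes from a sigmoidal fit; ≥3 independent experiments.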

[19] = Cell cycle arrest in human Kelly cells assessed as accumulation at S phase at 50 uM after 72 hrs by propidium iodide staining-based flow cytometric analysis (reference value: 16.29 +/- 0.81%); format: functional
[20] = Cell cycle arrest in human Kelly cells assessed as accumulation at G2/M phase at 25 uM after 72 hrs by propidium iodide staining-based flow cytometric analysis (reference value: 13.84 +/- 0.76%); format: functional
[21] = Cell cycle arrest in human Kelly cells assessed as accumulation at S phase at 50 uM after 48 hrs by propidium iodide staining-based flow cytometric analysis (reference value: 19.05 +/- 2.11%); format: functional
[22] = Cell cycle arrest in human Kelly cells assessed as accumulation at pre-G1 phase at 50 uM after 24 hrs by propidium iodide staining-based flow cytometric analysis (reference value: 6.12 +/- 0.95%); format: functional
[23] = Cell cycle arrest in human Kelly cells assessed as accumulation at G0/G1 phase at 25 uM after 48 hrs by propidium iodide staining-based flow cytometric analysis (reference value: 52.54 +/- 2.32%); format: functional
[24] = Cell cycle arrest in human Kelly cells assessed as accumulation at pre-G1 phase at 25 uM after 48 hrs by propidium iodide staining-based flow cytometric analysis (reference value: 5.88 +/- 1.13%); format: functional
[25] = Cell cycle arrest in human Kelly cells assessed as accumulation at G0/G1 phase at 25 uM after 72 hrs by propidium iodide staining-based flow cytometric analysis (reference value: 46.82 +/- 1.46%); format: functional
[26] = Cell cycle arrest in human Kelly cells assessed as accumulation at S phase at 50 uM after 24 hrs by propidium iodide staining-based flow cytometric analysis (reference value: 18.67 +/- 1.9%); format: functional
[27] = Cell cycle arrest in human Kelly cells assessed as accumulation at G0/G1 phase at 50 uM after 48 hrs by propidium iodide staining-based flow cytometric analysis (reference value: 52.54 +/- 2.32%); format: functional
[28] = Cell cycle arrest in human Kelly cells assessed as accumulation at G0/G1 phase at 50 uM after 72 hrs by propidium iodide staining-based flow cytometric analysis (reference value: 46.82 +/- 1.46%); format: functional
[29] = Cell cycle arrest in human Kelly cells assessed as accumulation at G2/M phase at 25 uM after 48 hrs by propidium iodide staining-based flow cytometric analysis (reference value: 13.68 +/- 0.74%); format: functional
[30] = Cell cycle arrest in human Kelly cells assessed as accumulation at pre-G1 phase at 50 uM after 72 hrs by propidium iodide staining-based flow cytometric analysis (reference value: 10.21 +/- 2.85%); format: functional
[31] = Cell cycle arrest in human Kelly cells assessed as accumulation at polyploid Gn phase at 25 uM after 24 hrs by propidium iodide staining-based flow cytometric analysis (reference value: 9.85 +/- 1.54%); format: functional
[32] = Cell cycle arrest in human Kelly cells assessed as accumulation at G2/M phase at 25 uM after 24 hrs by propidium iodide staining-based flow cytometric analysis (reference value: 13.12 +/- 0.93%); format: functional
[33] = Cell cycle arrest in human Kelly cells assessed as accumulation at pre-G1 phase at 25 uM after 72 hrs by propidium iodide staining-based flow cytometric analysis (reference value: 10.21 +/- 2.85%); format: functional
[34] = Dissociation constant, pKa of the compound; format: physicochemical
[35] = Cell cycle arrest in human HL60 cells assessed as accumulation at G2/M phase at 50 uM after 72 hrs by propidium iodide staining-based flow cytometric analysis (reference value: 10.53 +/- 0.81%); format: functional; conditions: HL-60
[36] = Cell cycle arrest in human HL60 cells assessed as accumulation at polyploid Gn phase at 50 uM after 48 hrs by propidium iodide staining-based flow cytometric analysis (reference value: 3.02 +/- 0.56%); format: functional; conditions: HL-60
[37] = Cell cycle arrest in human HL60 cells assessed as accumulation at G0/G1 phase at 50 uM after 48 hrs by propidium iodide staining-based flow cytometric analysis (reference value: 58.77 +/- 2.33%); format: functional; conditions: HL-60
[38] = Cell cycle arrest in human HL60 cells assessed as accumulation at S phase at 50 uM after 24 hrs by propidium iodide staining-based flow cytometric analysis (reference value: 24.46 +/- 1.15%); format: functional; conditions: HL-60
[39] = Cell cycle arrest in human HL60 cells assessed as accumulation at G0/G1 phase at 50 uM after 72 hrs by propidium iodide staining-based flow cytometric analysis (reference value: 59.5 +/- 1.5%); format: functional; conditions: HL-60
[40] = Cell cycle arrest in human HL60 cells assessed as accumulation at G0/G1 phase at 50 uM after 24 hrs by propidium iodide staining-based flow cytometric analysis (reference value: 56.05 +/- 1.4%); format: functional; conditions: HL-60
[41] = Cell cycle arrest in human HL60 cells assessed as accumulation at polyploid Gn phase at 50 uM after 24 hrs by propidium iodide staining-based flow cytometric analysis (reference value: 2.96 +/- 0.79%); format: functional; conditions: HL-60
[42] = Cell cycle arrest in human HL60 cells assessed as accumulation at S phase at 50 uM after 72 hrs by propidium iodide staining-based flow cytometric analysis (reference value: 23.58 +/- 1.38%); format: functional; conditions: HL-60
[43] = Cell cycle arrest in human HL60 cells assessed as accumulation at pre-G1 phase at 50 uM after 24 hrs by propidium iodide staining-based flow cytometric analysis (reference value: 0.81 +/- 0.11%); format: functional; conditions: HL-60
[44] = Cell cycle arrest in human HL60 cells assessed as accumulation at S phase at 50 uM after 48 hrs by propidium iodide staining-based flow cytometric analysis (reference value: 24.29 +/- 1.37%); format: functional; conditions: HL-60
[45] = Cell cycle arrest in human HL60 cells assessed as accumulation at G2/M phase at 50 uM after 48 hrs by propidium iodide staining-based flow cytometric analysis (reference value: 11.35 +/- 1.05%); format: functional; conditions: HL-60
[46] = Cell cycle arrest in human HL60 cells assessed as accumulation at polyploid Gn phase at 50 uM after 72 hrs by propidium iodide staining-based flow cytometric analysis (reference value: 3.43 +/- 0.48%); format: functional; conditions: HL-60
[47] = Cell cycle arrest in human HL60 cells assessed as accumulation at pre-G1 phase at 50 uM after 48 hrs by propidium iodide staining-based flow cytometric analysis (reference value: 1.41 +/- 0.32%); format: functional; conditions: HL-60
[48] = Cell cycle arrest in human HL60 cells assessed as accumulation at pre-G1 phase at 50 uM after 72 hrs by propidium iodide staining-based flow cytometric analysis (reference value: 2.21 +/- 0.57%); format: functional; conditions: HL-60
[49] = Cell cycle arrest in human HL60 cells assessed as accumulation at G2/M phase at 50 uM after 24 hrs by propidium iodide staining-based flow cytometric analysis (reference value: 16.73 +/- 0.59%); format: functional; conditions: HL-60
[50] = Cytotoxicity against human HL60 cells assessed as cell viability reduction at 100 uM incubated for 72 hrs by alamar blue assay; format: functional; conditions: HL-60, 72 h; summary of the method: as §1
[51] = system: N=C(N)Oc1ccc(Sc2ccc(O)cc2)cc1; assay: Inhibition of bovine brain tubulin polymerization assessed as rate of tubulin polymerization at 1 mM mesured at 30 s intervals for 60 mins by spectrophotometric analysis (reference value: 3.647 mOD/min); conditions: Bos taurus

Compound `N=C(N)Oc1ccc(Oc2ccc(O)cc2)cc1` has an IC50 [1] of 17.3 µM, an Activity [2] of 27.5% and an Activity [3] of 2.44%. For the same compound, the Activity [4] was 4.19%, the Activity [5] was 42.1% and the ΔTm [6] was 4 °C. For the same compound, the Activity [7] was 50.7%, the Activity [8] was 2.69% and the Activity [9] was 7.77%. It also gave an Activity [10] of 25.6%, an Activity [11] of 20.4% and an Activity [12] of 31.2%. The Activity [13] was 16.4%, the Activity [14] was 4.09% and the Activity [15] was 3.5%. The Activity [16] was 6.91%, the Activity [17] was 8.23% and the IC50 [18] was 36.9 µM. For the same compound, the Activity [19] was 17.3%, the Activity [20] was 5.04% and the Activity [21] was 11.7%. The Activity [22] was 24.3%, the Activity [23] was 22.2% and the Activity [24] was 38%. The Activity [25] was 26.2%, the Activity [26] was 16% and the Activity [27] was 25.2%. The Activity [28] was 29%, the Activity [29] was 7.65% and the Activity [30] was 49.5%. The Activity [31] was 13.5%, the Activity [32] was 11.3% and the Activity [33] was 48.4%.

`N=C(N)Oc1ccccc1` gave a pKa [34] of 8.29.

With `N=C(N)Oc1ccc(Cc2ccc(O)cc2)cc1` the ΔTm [6] was 2 °C and the IC50 [18] was over 100 µM.

Compound `N=C(N)Oc1ccc(NC(=O)c2ccc(OC(=N)N)cc2)cc1` has an IC50 [1] of over 100 µM, a ΔTm [6] of 2 °C and an IC50 [18] of over 100 µM.

Work on `N=C(N)Oc1ccc(Sc2ccc(OC(=N)N)cc2)cc1` yielded an IC50 [1] of 28.7 µM, an Activity [35] of 21.9% and an Activity [36] of 8.42%. The ΔTm [6] was 6 °C, the Activity [37] was 38.3% and the Activity [38] was 26.9%. For the same compound, the Activity [39] was 35.5%, the Activity [40] was 52% and the Activity [41] was 3.11%. It also gave an Activity [42] of 15.6%, an IC50 [18] of 57.4 µM and an Activity [43] of 1.46%. For the same compound, the Activity [44] was 21.9%, the Activity [45] was 29.1% and the Activity [46] was 22%. The Activity [47] was 2.25%, the Activity [48] was 4.87% and the Activity [49] was 18.1%. It also gave an inhibition at 100 µM [50] of 95.8%.

Work on `N=C(N)Nc1ccccc1` [PHENYLGUANIDINE] yielded a pKa [34] of 10.9.

For `N=C(N)Oc1ccc(Cc2ccc(OC(=N)N)cc2)cc1`, the ΔTm [6] was 4 °C and the IC50 [18] was over 100 µM.

Work on `c1ccc(NC2=NCCN2)cc1` yielded a pKa [34] of 9.16.

Compound “Tubulin (Bos taurus) (from UniProt Q6B856+Q862L2+Q862F3)” has a Vmax [51] of 2.63 mOD/minute.
